Data on eight molecules can be found in ChEMBL document CHEMBL1759860, “Synthesis and biological evaluation of 5-membered spiro heterocycle-benzopyran derivatives against myocardial ischemia” (2011).

Test [1] has as its system H9c2. The test is described as follows: Anti-ischemic activity against ischemia/reperfusion-induced rat H9c2 cell death assessed as cell viability at 100 uM in presence of mito-KATP channel blocker 5-hydroxydecanoic acid. Format: functional, cell-based.
Test [2] relates to H9c2. Nature of the test: Anti-ischemic activity against ischemia/reperfusion-induced rat H9c2 cell death assessed as cell viability at 100 uM (Rbv = 63 +/- 2%). The note with it: read-out: Activity. Format: functional.
In test [3] the test system is H9c2. Nature of the test: Anti-ischemic activity against ischemia/reperfusion-induced rat H9c2 cell death assessed as cell viability at 10 uM (Rbv = 63 +/- 2%). Format: functional. The note with it: read-out: Activity.
The test system of test [4] is H9c2. Nature of the test: Anti-ischemic activity against ischemia/reperfusion-induced rat H9c2 cell death assessed as cell viability at 10 uM in presence of mito-KATP channel blocker 5-hydroxydecanoic acid. Format: functional, cell-based.
The test system of test [5] is Rattus norvegicus. The test is described as follows: Anti-ischemic activity against Langendorff perfused Wistar rat heart assessed as recovery of post-ischemic inotropic functionality measured during whole reperfusion period at 40 mg/kg, ip relative to control. It counts as functional, organism-based. Also on record: dose 40 mg/kg. The following applies: Wister. A digest of the protocol:
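Rats pre-treated with test agent 40 mg/kg before heart isolation. Langendorff-perfused hearts underwent ischemia then reperfusion. Rate-pressure product (RPP) was recorded over the reperfusion period and expressed as % of pre-ischemic RPP.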

The subject of test [6] is Rattus norvegicus. The test is described as follows: Anti-ischemic activity against in Langendorff perfused Wistar rat heart assessed as reduction in ischemia-induced left ventricular tissue injury at 40 mg/kg, ip by morphological analysis. More on the design: dose 40 mg/kg. It counts as functional, organism-based. The note with it: Wister. A digest of the protocol: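 Hearts came from rats pre-treated at 40 mg/kg and underwent ischemia/reperfusion in Langendorff perfusion. Left ventricles were analysed morphologically for injured tissue. Infarct size was expressed as % of left ventricular area (Ai/ALV%).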

SMILES strings stand for the structures. The source made the active and inactive calls. The rule behind the calls is not given here.

`CC1=Nc2ccc(Cl)cc2S(=O)(=O)N1` [DIAZOXIDE]: the result with H9c2 [1] was inactive. Also, in the test with H9c2 [2], the viability at 100 µM turned out to be 103%. With `CC(=O)Nc1ccc(CN2CC3(CC(C)(C)Oc4ccc(Br)cc43)OC2=O)cc1` (racemic), the viability at 10 µM in the test on H9c2 [3] worked out at 81%. With `CC(=O)Nc1ccc(CN2C(=N)C3(CC(C)(C)Oc4ccccc43)OC2=O)cc1` (racemic), the viability at 10 µM with H9c2 [3] worked out at 68%. As for `CC(=O)Nc1ccc(CN2CC3(CC(C)(C)Oc4ccccc43)OCC2=O)cc1` (stereo not given), in the test on H9c2 [3], the viability at 10 µM was found to be 99%. Besides, the result in the test on H9c2 [4] was inactive. The outcome with Rattus norvegicus [5] and with Rattus norvegicus [6] was Active. Regarding `CC1(C)CC2(CN(Cc3ccc(NS(C)(=O)=O)cc3)C(=O)O2)c2ccccc2O1` (racemic), in the test on H9c2 [3], the viability at 10 µM is 84%. In the case of `CC(=O)Nc1ccc(CN2CC3(CC(C)(C)Oc4ccccc43)OC2=O)cc1` (racemic), the viability at 10 µM in the test with H9c2 [3] amounted to 92%. In addition, in the test on H9c2 [4], the outcome was inactive. The result with Rattus norvegicus [5] and in the test on Rattus norvegicus [6] was Active. On to `CC1(C)CC2(OC(=O)N(Cc3ccc(NS(C)(=O)=O)cc3)C2=N)c2cc(Br)ccc2O1` (racemic), for which the viability at 10 µM in the test with H9c2 [3] was determined as 78%.

Consider `CC(=O)Nc1ccc(CN2C(=N)C3(CC(C)(C)Oc4ccc(Br)cc43)OC2=O)cc1` (racemic), for which the viability at 10 µM in the test with H9c2 [3] is 76%.
